Compound activity (PubChem)
In the library only some 4% were active in any assay of this set; here they are far more common.
Granule exo inh: LAMP-1 surface exposure blockers, TALL-104 cells – cell-based, flow cytometry, MLPCN library, primary screen; TALL-104 LAMP-1 surface exposure; cells stimulated with thapsigargin and PMA; inhibition, % at 10 µM; 360,000 compounds, 0.66% hits; AID 651702, 2012;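 active means inhibition above about 55%, limit read from the data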
UPR XBP1 act: activators of adaptive XBP1 UPR arm, primary screen, cell-based, CHO-XBP1 luciferase reporter, luminescence, uHTS. IRE1-XBP1 UPR activation; percent of tunicamycin response, DMSO as zero. activation, % at 20 µM. 330,000 compounds, 0.33% hits. AID 463104, 2010;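 active means versus positive control, 20 µM dose yields 30% or more activation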;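 further: 100% = tunicamycin at 10 µg/mL and 0% = DMSO only wells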
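incubation = overnight seeding at 37 °C, 6 h compound treatment at 37 °C | assay system = CHO-XBP1 cells stably carrying IRE1-XBP1-driven luciferase reporter | input = 1000 cells per well | detection = luciferase luminescence | dosing = single point, 20 µM final compound, 1% DMSO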
ABHD5-PLIN5 inh: ABHD5-PLIN5 interaction inhibitors, primary screen, cell lysate, split luciferase complementation, luminescence; Perilipin-5 (Homo sapiens) + 1-acylglycerol-3-phosphate O-acyltransferase ABHD5 (Homo …; inhibition, % at 4 µM; Split G. princeps luciferase complementation, 4 h; AID 602281, 2012; 360,000 compounds, 0.78% hits;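 active means inhibition above the mean inhibition across every tested compound plus 3 SD, cut at about 22% in these data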;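 further: 0% = DMSO only wells and the 100% control is not disclosed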
Mdm2 MdmX PPI: inhibitors of human Mdm2-MdmX association, primary screen, cell-based, luminescence, split luciferase, SaOS-2, uHTS; SaOS-2 split-luciferase Mdm2/MdmX complementation; inhibition, % at 8 µM; 330,000 compounds, 3% hits;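 active means inhibition of at least 50% at 8 µM in the primary screen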
Target sequence (O15151 whole entry, looked up): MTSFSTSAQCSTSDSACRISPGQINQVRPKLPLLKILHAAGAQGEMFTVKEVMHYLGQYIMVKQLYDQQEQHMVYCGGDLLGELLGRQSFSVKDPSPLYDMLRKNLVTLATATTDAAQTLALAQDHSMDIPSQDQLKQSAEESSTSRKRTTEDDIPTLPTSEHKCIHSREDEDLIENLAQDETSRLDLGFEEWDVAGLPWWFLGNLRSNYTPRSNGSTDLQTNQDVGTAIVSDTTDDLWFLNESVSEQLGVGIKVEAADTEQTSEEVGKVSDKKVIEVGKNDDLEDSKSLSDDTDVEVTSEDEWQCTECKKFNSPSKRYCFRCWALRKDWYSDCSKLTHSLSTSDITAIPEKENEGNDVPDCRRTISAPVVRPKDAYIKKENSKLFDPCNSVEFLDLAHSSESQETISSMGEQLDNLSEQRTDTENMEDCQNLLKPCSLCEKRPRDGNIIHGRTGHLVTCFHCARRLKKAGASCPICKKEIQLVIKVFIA
Target sequence (Q00987 whole entry, looked up): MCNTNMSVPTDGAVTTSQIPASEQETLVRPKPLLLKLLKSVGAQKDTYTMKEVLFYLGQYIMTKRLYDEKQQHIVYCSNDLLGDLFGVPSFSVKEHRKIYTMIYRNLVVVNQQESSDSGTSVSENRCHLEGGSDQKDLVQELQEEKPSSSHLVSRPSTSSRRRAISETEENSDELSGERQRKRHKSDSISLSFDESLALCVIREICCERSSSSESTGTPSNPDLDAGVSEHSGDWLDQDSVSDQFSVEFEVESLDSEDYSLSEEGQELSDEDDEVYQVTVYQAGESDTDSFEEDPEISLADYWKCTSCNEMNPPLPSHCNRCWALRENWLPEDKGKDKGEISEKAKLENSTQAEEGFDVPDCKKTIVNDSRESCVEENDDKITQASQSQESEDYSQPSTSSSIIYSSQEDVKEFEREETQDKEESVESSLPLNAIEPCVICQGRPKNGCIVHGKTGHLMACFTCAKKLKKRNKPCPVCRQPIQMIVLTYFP
UPR CHOP act: activators of apoptotic CHOP UPR arm, primary screen, cell-based, CHO-CHOP luciferase reporter, luminescence, uHTS | UPR activation; percent of tunicamycin response over DMSO baseline | activation, % at 10 µM | 330,000 compounds, 0.34% hits;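 active means at 10 µM dose, activation of 40% or more, normalized to positive control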;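 further: 100% = tunicamycin at 10 µg/mL and 0% = DMSO alone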
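Assay system: CHO cells with stable CHOP pathway luciferase reporter; Buffer or medium: F12 plus 10% serum; Times: 16-18 h cell attachment, then 6 h compound exposure, 37 °C; Signal: luciferase luminescence; Read-out basis: percent activation relative to tunicamycin control; Control set: tunicamycin high control, DMSO low control.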
Mdm2-MdmX conf: Mdm2-MdmX complex disruptors, retested hits, confirmation, luminescence, single concentration | shares compounds with Mdm2 MdmX PPI | Mdm2-MdmX binding, luminescent assay | inhibition, % at 8 µM | 10,000 compounds, 55% hits; in the data active means inhibition above about 40%
FLuc counter: full-length luciferase signal inhibition, confirmation, counter-screen for Mdm2/MdmX interaction inhibitor project, cell-based, single concentration, SaOS-2; 6,200 compounds, 77% hits; shares compounds with Mdm2 MdmX PPI; inhibition, % at 8 µM; SaOS-2 full-length luciferase counterscreen, luminescence;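 active means mean inhibition at 8 µM reaching about 37%, which flags the compound as non-specific, limit read from the data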;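 further: p53-null SaOS-2 cells with luciferase driven by a doxycycline-inducible promoter; compound on cells about two nights before reading with doxycycline added after day one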
An asterisk follows results filed as active; . = no result shown.

SMILES | Granule exo inh | UPR XBP1 act | ABHD5-PLIN5 inh | Mdm2 MdmX PPI | UPR CHOP act | Mdm2-MdmX conf | FLuc counter
CC(C)(C)C(=O)O/N=C(\N)c1ccc(Oc2cc(Cl)cc(Cl)c2)c([N+](=O)[O-])c1 | 10 | -6 | -2 | 60* | 1 | 8 | .
COc1ccccc1C1c2ccc3ccccc3c2Oc2ncn(CCCO)c(=N)c21 (stereo not given) | 16 | 1 | 11 | 74* | 2 | 43* | 61*
Cc1ccccc1-c1nc(CN2CCC(C(=O)NCCCN3CC(C)CC(C)C3)CC2)c(C)o1 (stereo not given) | 5 | 6 | 2 | 78* | 1 | 95* | 26
COc1cc(/C=C/C(=O)CC(=O)/C=C/c2ccc(O)c(OC)c2)ccc1O | 84* | -2 | 32* | 54* | 1 | 8 | .
N#Cc1ccccc1NCC(=O)N1CCN(S(=O)(=O)c2ccccc2)CC1 | -2 | -5 | -4 | 16 | 1 | . | .
CCOc1ccccc1NC(=O)c1ccc(C(=O)Nc2ccccc2OCC)nc1 | 1 | 8 | -1 | 91* | 1 | 10 | .
CCOC(=O)c1cnn(CCOC(=O)c2ccc(OC)cc2)c1NC(=O)c1ccc(OC)cc1 | -4 | -3 | 4 | 5 | 0 | . | .
CCNC(=O)c1ccccc1NC(=O)c1cccc(S(=O)(=O)N2CCC(C)CC2)c1 | 6 | 7 | -1 | 0 | 7 | . | .
COCCn1c(=NC(=O)c2sc3ccccc3c2Cl)sc2cc(S(N)(=O)=O)ccc21 | 14 | -1 | 0 | 41 | -1 | . | .
COc1ccc(C(=O)O/N=C(\N)c2ccc(Cl)cc2)cc1 | 3 | 1 | -9 | 100* | 7 | 34 | 163*
CN(C)S(=O)(=O)c1ccc(C(=O)Nc2nnc(-c3ccc4c(c3)CCCC4)o2)cc1 | -3 | -1 | 7 | 60* | 6 | 23 | .
CC(C)CN(C(=O)COC(=O)C12CC3CC(CC(C3)C1)C2)c1c(N)n(Cc2ccccc2)c(=O)[nH]c1=O | -5 | -5 | 6 | 61* | 5 | 72* | 47*
O=C(OCc1ccc(Br)cc1)c1cnc(Cl)c(Cl)c1 | 61* | 6 | -1 | 69* | 0 | 48* | 96*
C=CCSc1nsc(NC(=O)Nc2ccc(F)cc2)n1 | 29 | 1 | -12 | 91* | 10 | 89* | 28
COc1ccc2[nH]c3c(c2c1)CC(C)NC3=O (stereo not given) | -4 | -4 | 6 | 78* | 1 | 74* | 34
COc1cccc(NC(=O)CN(C)CC(=O)Nc2ccc(C)c([N+](=O)[O-])c2)c1 | 0 | 0 | -6 | 61* | -1 | 46* | 42*
CC(C)=CCC12Oc3cc(O)ccc3C1(O)Oc1cc3c(c(O)c1C2=O)C=CC(C)(C)O3 (stereo not given) | . | 1 | . | 18 | -1 | . | .
Cc1cc2nc(NC(=O)C3(C)CCN3C(=O)C(C)C)[nH]c2cc1C (stereo not given) | 3 | . | -1 | . | . | . | .
NS(=O)(=O)c1ccc(CNC(=O)c2cc(-c3ccccn3)nc3ccc(Cl)cc23)cc1 | -1 | -2 | 2 | 51* | 0 | 14 | .
C=CCn1c(=O)c(C(=O)Nc2cccnc2)c(O)c2ccccc21 | 1 | 0 | 8 | 68* | 4 | 3 | .
Cn1nnnc1Sc1ncnc2scc(Br)c12 | -19 | -8 | 1 | 99* | -6 | 32 | .
COc1cc(-c2nc3ccc4ccccc4c3c3c2CCC3)cc(OC)c1O | 6 | -3 | 4 | 40 | 1 | . | .
CC1CN(C(=O)c2cccc(S(=O)(=O)Nc3ccccc3Cl)c2)CC(C)O1 (stereo not given) | 16 | -4 | 4 | -22 | 4 | . | .
CCC(C)NCC(O)COCc1ccc(Cl)cc1 (stereo not given) | 0 | -4 | 10 | 22 | 0 | . | .
CCc1nnc(NC(=O)c2ccc(-c3ccc(Cl)cc3)o2)s1 | 0 | 0 | 4 | 65* | 6 | -12 | .
SMILES | Granule exo inh | UPR XBP1 act | ABHD5-PLIN5 inh | Mdm2 MdmX PPI | UPR CHOP act | Mdm2-MdmX conf | FLuc counter
Cc1cc(C)n(-c2nnc3n2N=C(c2c[nH]c4ccccc24)CS3)n1 | 3 | 1 | 5 | 56* | 1 | 46* | 50*
C=C(C(=O)Oc1ccccc1C(C)(C)C)c1ccccc1 | . | 1 | . | 96* | 193* | 49* | 34
OC(COc1ccccc1)CN1CCN(C(c2ccccc2)c2ccccc2)CC1 (stereo not given) | 18 | -5 | -4 | 20 | -1 | . | .
CCCS(=O)(=O)NC(=O)C1(C)CCN(C(=O)c2cc3ccccc3s2)C1 (stereo not given) | 2 | . | 1 | . | . | . | .
Cc1nn(-c2ccccc2)c(C)c1/C=N/NC(=O)c1cc(-c2ccc(Br)s2)[nH]n1 | 4 | 15 | 7 | 49 | 3 | . | .
OC(CN1CCCCC1)Cn1c2ccc(Cl)cc2c2cc(Cl)ccc21 (stereo not given) | -12 | 16 | 17 | 75* | 3 | 20 | .
COC(=O)COc1ccc(NC(=O)Cn2nc(-c3ccccc3)c3ccccc3c2=O)cc1 | 6 | 13 | 4 | 81* | 2 | 49* | 89*
NC(=O)c1ccccc1Nc1nc2nc3ccccc3c(=O)n2cc1Br | . | 5 | . | 74* | 5 | -5 | .
O=S(=O)(c1cnc[nH]1)N1CCN(c2ccc(Cl)cc2)CC1 | 6 | -3 | 6 | 14 | -1 | . | .
N/C(=N\OC(=O)c1ccc(Cl)c([N+](=O)[O-])c1)c1ccccn1 | 5 | 4 | 12 | 67* | 4 | 46* | 91*
Cc1ccc(C(=O)O/N=C(\N)c2ccc(Br)cc2)cc1C | 0 | -2 | -1 | 99* | 1 | 83* | 116*
Cc1cc2c(C)nc(-c3ccccc3)nc2o1 | -2 | -3 | -4 | -44 | 6 | . | .
CCOCC(=O)N1CCC(Cc2ccccc2)CC1 | -1 | -1 | 4 | 12 | -2 | . | .
Cc1nnsc1-c1onc(C)c1C(=O)Nc1cc(Cl)cc(Cl)c1 | -4 | 1 | 2 | 76* | 2 | 16 | .
CCCCC[C@@H](C)N1C[C@H](COCc2ccccc2)Oc2cc(N3CCC[C@@H]3CO)ccc2S1(=O)=O | 14 | . | -9 | . | . | . | .
O=C(Nc1ccc(Cl)cc1)Nc1nc(-c2ccccc2O)cs1 | -1 | 13 | -18 | 27 | 3 | . | .
